According to ChEMBL document CHEMBL1133650, “Gold(III) complexes as potential antitumor agents: solution chemistry and cytotoxic properties of some selected gold(III) compounds” (J Med Chem, 2000):
pIC50: −log10 of the molar value.

What was measured:
[1] = Ratio of cytotoxic activity against resistant cell line to that of sensitive cell line; format: functional
A2780 [2] = assay: cytotoxic activity toward A2780 ovarian human cell line sensitive (S) to cisplatin in experiment 1; format: functional, cell-based
Procedure, shortened: (§1)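 Cisplatin-sensitive parental A2780/S human ovarian carcinoma cells, grown in RPMI 1640 with FBS at 37 °C under 5% CO2 and subcultured twice weekly. Exponentially growing cells were treated for 72 h, and growth inhibition was measured by sulforhodamine B assay in RPMI 1640 + 5% FBS. IC50 is the mean ± SE of ≥3 determinations, or the mean of two.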

A2780 [3] = assay: cytotoxic activity toward A2780 ovarian human cell line resistant (R) to cisplatin in experiment 3; format: functional, cell-based
Procedure, shortened: (§2)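 A2780/R human ovarian carcinoma cells, made cisplatin-resistant by repeated weekly 1-h exposure of the parental line to 50 μM cisplatin, kept in RPMI 1640 with FBS at 37 °C and 5% CO2. Exponentially growing cells were exposed to compound for 72 h, and growth was read by SRB assay in RPMI 1640 + 5% FBS. IC50 is the mean ± SE of at least three determinations, or the mean of two.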

A2780 [4] = assay: cytotoxic activity toward A2780 ovarian human cell line resistant (R) to cisplatin in experiment 2; format: functional, cell-based
A2780 [5] = assay: cytotoxic activity toward A2780 ovarian human cell line sensitive (S) to cisplatin in experiment 3; format: functional, cell-based; procedure, shortened: as §1
L1210 = assay: Cytotoxicity measured against L1210 cell line; format: functional, cell-based, Mus musculus
A2780 [6] = assay: cytotoxic activity toward A2780 ovarian human cell line sensitive (S) to cisplatin; format: functional, cell-based; procedure, shortened: as §1
A2780 [7] = assay: cytotoxic activity toward A2780 ovarian human cell line sensitive (S) to cisplatin in experiment 2; format: functional, cell-based
A2780 [8] = assay: cytotoxic activity toward A2780 ovarian human cell line sensitive (S) to cisplatin in experiment 5; format: functional, cell-based; procedure, shortened: as §1
A2780 [9] = assay: cytotoxic activity toward A2780 ovarian human cell line resistant (R) to cisplatin in experiment 5; format: functional, cell-based; procedure, shortened: as §2
A2780 [10] = assay: cytotoxic activity toward A2780 ovarian human cell line sensitive (S) to cisplatin in experiment 8; format: functional, cell-based; procedure, shortened: as §1
A2780 [11] = assay: cytotoxic activity toward A2780 ovarian human cell line resistant (R) to cisplatin in experiment 8; format: functional, cell-based; procedure, shortened: as §2

AUPHEN [listing 1 of 2 here]
Ratio [1]: 0.92

AU(TERPY) [listing 1 of 2 here]
pIC50 (A2780 [2]; a2780): 6.70
pIC50 (A2780 [3]; a2780): 6.43

AU(TERPY) [listing 2 of 2 here]
Ratio [1]: 1.23

c1ccc(-c2cccc(-c3ccccn3)n2)nc1 [TERPYRIDINE]
Ratio [1]: 2.88
pIC50 (A2780 [4]; Homo sapiens, A2780): 6.44
pIC50 (A2780 [2]; Homo sapiens, A2780): 6.90

c1cnc2c(c1)ccc1cccnc12 [PHENANTHROLINE]
Ratio [1]: 0.75
pIC50 (A2780 [5]; Homo sapiens, A2780): 5.44
pIC50 (A2780 [3]; Homo sapiens, A2780): 5.56

[Pt-(en2)]Cl2
pIC50 (L1210): 2.77

[AuCl4]-
pIC50 (A2780 [6]): 4.96

AUCL3(EN2) [listing 1 of 2 here]
pIC50 (A2780 [5]; a2780): 5.08
pIC50 (A2780 [3]; a2780): 4.77

CISPLATIN [listing 1 of 2 here]
Ratio [1]: 11.6

AUCYCLAM
pIC50 (A2780 [4]; a2780): < 3.92
pIC50 (A2780 [7]): 4.00

[Pt-(dien)Cl]Cl
pIC50 (L1210): 3.57

AUCL(DIEN) [listing 1 of 2 here]
Ratio [1]: 2.28

AUPHEN [listing 2 of 2 here]
pIC50 (A2780 [8]): 5.42
pIC50 (A2780 [9]): 5.46

CISPLATIN [listing 2 of 2 here]
pIC50 (A2780 [10]): 5.91
pIC50 (A2780 [11]): 4.85
pIC50 (L1210): 5.64

AUCL(DIEN) [listing 2 of 2 here]
pIC50 (A2780 [7]): 5.09
pIC50 (A2780 [3]; a2780): 4.73

AUCL3(EN2) [listing 2 of 2 here]
Ratio [1]: 2.03
